Test results published in publication PMC9592562 (Research and Practice in Thrombosis and Haemostasis, 2022).

Experiments:
[1] = test system: aPL pool sera / IIa‐8.0‐biot‐2x; assay: inhibition of aPL binding to IIa‐8.0‐biot‐2x ELISA; format: biochemical, human; details: preincubation 90 min, room temperature; 1, 10 and 100 μg/ml; n = 3–4; Figure 7A
Method in brief: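 Pooled plasma from 11 APS patients (aPL pool sera) was preincubated for 90 min at room temperature with increasing concentrations (1, 10, 100) of monomeric peptide. It was then run in the anti-β2GP1 IgG ELISA on streptavidin-coated plates bearing the biotinylated dimeric peptide. Bound IgG was detected with anti-human secondary antibody (IRDye800CW or HRP) as fluorescence (AU) or A405. Mean ± SEM, n = 3–4.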

aPL pool = assay: custom immunoassay; format: binding, human; details: coated on plate (10 μg/ml); aPL pool 1/10 dilution; n = 9
[2] = test system: aPL from pool of plasma from 11 human patients; assay: surface plasmon resonance, aPL over immobilized biotinylated peptide; format: binding; details: shape of stabilization curves; Figures 3C, 3D, 4E

| Sequence | inhibition of aPL binding to IIa‐8.0‐biot‐2x, monomeric peptide [1] | ability to interact with aPL compared with β2GP1 (aPL pool) | sustained interaction / stability of binding with aPL [2] |
| --- | --- | --- | --- |
| VSRGGMRKFICPLTG [R39‐R43] | failed to significantly inhibit | same ability to interact with aPL than β2GP1 | – |
| VSRGGMRKKKKPLTG [Ib‐1‐biot] | – | – | neither R39‐R43‐biot nor Ib‐1‐biot have sustained interaction with aPL |
